According to ChEMBL document CHEMBL5376019, “Design, synthesis and evaluation of 2-phenylpyrimidine derivatives as novel antifungal agents targeting CYP51” (RSC Med Chem, 2024):
Values after ≈ are worked out from the molar mass of the structure shown.

Experiments:
Candida albicans [1] = test: Antifungal activity against Candida albicans ATCC SC5314 assessed as fungal growth inhibition; assay type: functional
In short: (§1)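 Broth microdilution per NCCLS M27-A3, with fluconazole as positive control. Assay medium was RPMI 1640 buffered with MOPS. Inocula were diluted to 1–5 × 10^3 CFU mL−1 and seeded in 96-well plates. Compounds were dissolved in DMSO and serially diluted in the growth medium. MIC was the read-out.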

Candida albicans [2] = test: Antifungal activity against Candida albicans CPCC400616 assessed as fungal growth inhibition; assay type: functional; in short: as §1
Candida tropicalis = test: Antifungal activity against Candida tropicalis CGMCC 2.3739 assessed as fungal growth inhibition; assay type: functional; in short: as §1
Cryptococcus neoformans = test: Antifungal activity against Cryptococcus neoformans CGMCC 2.3161 assessed as fungal growth inhibition; assay type: functional; in short: as §1
Candida parapsilosis = test: Antifungal activity against Candida parapsilosis GIM 2.190 assessed as fungal growth inhibition; assay type: functional; conditions: Lodderomyces parapsilosis; in short: as §1
Nakaseomyces glabratus = test: Antifungal activity against clinical isolate Candida glabrata assessed as fungal growth inhibition; assay type: functional; in short: as §1
Pichia kudriavzevii = test: Antifungal activity against Pichia kudriavzevii GIM 2.1 assessed as fungal growth inhibition; assay type: functional; in short: as §1
MDA-MB-231 = test: Cytotoxicity against human MDA-MB-231 cells assessed as reduction in cell viability at 32 uM incubated for 24 hrs by CCK-8 assay; assay type: toxicity, cell-based; conditions: mda-mb-231, 24 h
In short: (§2)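 Cells from ATCC were grown in RPMI-1640 or DMEM with 10% FBS and 1% penicillin/streptomycin. They were seeded at 5 × 10^4 cells/well and allowed to adhere overnight at 37 °C, 5% CO2, with at least 6 replicates per group. Compounds were applied at 2–64 μM for 24 h; medium-only wells served as control. Viability was measured by CCK-8 absorbance at 450 nm.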

DU-145 = test: Cytotoxicity against human DU-145 cells assessed as reduction in cell viability at 32 uM incubated for 24 hrs by CCK-8 assay; assay type: toxicity, cell-based; conditions: du-145, 24 h; in short: as §2
L929 = test: Cytotoxicity against mouse L929 cells assessed as reduction in cell viability at 32 uM incubated for 24 hrs by CCK-8 assay; assay type: toxicity, cell-based; conditions: l929, 24 h; in short: as §2
[3] = Metabolic stability in human liver microsomes assessed as half life measured upto 60 min by LC-MS/MS analysis; assay type: ADME, Microsome
In short: (§3)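 Human liver microsomes were diluted to 0.59 mg mL−1 in 100 mM potassium phosphate buffer and prewarmed 10 min at 37 °C. Compound was added from a 100 μM working solution. Incubation was 60 min at 37 °C with NADPH, alongside a no-cofactor control. Samples taken at 5, 15, 30, 45 and 60 min were quenched in acetonitrile containing tolbutamide and labetalol, centrifuged, and analysed by LC-MS/MS.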

[4] = Metabolic stability in human liver microsomes assessed as intrinsic clearance measured upto 60 min by LC-MS/MS analysis; assay type: ADME, Microsome; conditions: 1 h; in short: as §3
[5] = Metabolic stability in human liver microsomes assessed as remaining measured upto 60 min by LC-MS/MS analysis; assay type: ADME, Microsome; conditions: read-out: Stability; in short: as §3
CYP1A2 = target: T1, CYP1A2 (Homo sapiens, UniProt P05177); test: Inhibition of CYP1A2 in human liver microsomes using phenacetin as substrate at 10 uM incubated for 10 min by LC-MS/MS analysis relative to control; assay type: ADME, Microsome; conditions: probe phenacetin
T1 sequence (P05177 whole entry): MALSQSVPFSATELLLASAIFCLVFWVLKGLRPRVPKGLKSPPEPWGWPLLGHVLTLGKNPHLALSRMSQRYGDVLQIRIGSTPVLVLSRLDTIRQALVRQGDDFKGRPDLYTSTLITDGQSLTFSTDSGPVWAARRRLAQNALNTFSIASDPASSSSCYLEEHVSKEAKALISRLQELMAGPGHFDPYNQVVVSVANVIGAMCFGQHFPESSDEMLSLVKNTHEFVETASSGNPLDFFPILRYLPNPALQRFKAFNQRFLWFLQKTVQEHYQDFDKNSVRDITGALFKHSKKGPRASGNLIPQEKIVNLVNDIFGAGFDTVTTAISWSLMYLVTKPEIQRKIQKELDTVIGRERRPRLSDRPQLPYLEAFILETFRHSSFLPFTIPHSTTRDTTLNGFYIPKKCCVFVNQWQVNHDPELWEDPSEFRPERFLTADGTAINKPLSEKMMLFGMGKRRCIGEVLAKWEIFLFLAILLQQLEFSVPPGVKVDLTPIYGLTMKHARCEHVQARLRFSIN
In short: (§4)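 Human liver microsomes (0.253 mg mL−1) were used with probe substrates: phenacetin 90 μM (1A2), diclofenac 8 μM (2C9), S-mephenytoin 20 μM (2C19), dextromethorphan 4 μM (2D6), and midazolam 2 μM plus testosterone 50 μM (3A4). Test compound was at 10 μM. Mixtures were preincubated 5 min at 37 °C, then started with an NADPH regenerating system and run 10 min at 37 °C. Reactions were stopped with internal standard and supernatant analysed by LC-MS/MS. Isoform-selective inhibitors at 10 μM served as positive controls.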

CYP2C9 = CYP2C9 (Homo sapiens, UniProt P11712); test: Inhibition of CYP2C9 in human liver microsomes using diclofenac as substrate at 10 uM incubated for 10 min by LC-MS/MS analysis relative to control; assay type: ADME, Microsome; conditions: probe diclofenac; in short: as §4
CYP2C19 = CYP2C19 (Homo sapiens, UniProt P33261); test: Inhibition of CYP2C19 in human liver microsomes using S-mephenytoin as substrate at 10 uM incubated for 10 min by LC-MS/MS analysis relative to control; assay type: ADME, Microsome; conditions: probe S-mephenytoin; in short: as §4
CYP2D6 = CYP2D6 (Homo sapiens, UniProt P10635); test: Inhibition of CYP2D6 in human liver microsomes using dextromethorphan as substrate at 10 uM incubated for 10 min by LC-MS/MS analysis relative to control; assay type: ADME, Microsome; conditions: probe dextromethorphan; in short: as §4
CYP3A4 = CYP3A4 (Homo sapiens, UniProt P08684); test: Inhibition of CYP3A4 in human liver microsomes using midazolam and testosterone as substrates at 10 uM incubated for 10 min by LC-MS/MS analysis relative to control; assay type: ADME, Microsome; conditions: probe midazolam and testosterone; in short: as §4
Chain of CYP3A4 (P08684 whole entry): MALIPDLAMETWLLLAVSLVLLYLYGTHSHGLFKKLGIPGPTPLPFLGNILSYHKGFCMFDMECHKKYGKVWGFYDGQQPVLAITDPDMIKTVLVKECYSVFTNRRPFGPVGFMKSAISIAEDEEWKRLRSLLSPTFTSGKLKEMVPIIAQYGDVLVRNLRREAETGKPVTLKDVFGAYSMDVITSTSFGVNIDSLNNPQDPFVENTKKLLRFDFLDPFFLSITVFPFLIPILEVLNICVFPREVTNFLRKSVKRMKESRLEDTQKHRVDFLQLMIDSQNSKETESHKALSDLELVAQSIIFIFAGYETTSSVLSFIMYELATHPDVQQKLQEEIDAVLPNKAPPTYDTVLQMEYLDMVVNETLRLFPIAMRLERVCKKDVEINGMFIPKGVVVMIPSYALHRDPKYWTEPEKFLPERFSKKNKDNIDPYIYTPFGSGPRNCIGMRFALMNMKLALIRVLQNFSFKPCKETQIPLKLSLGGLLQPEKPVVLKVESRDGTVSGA

Chain of CYP2C9 (P11712 whole entry): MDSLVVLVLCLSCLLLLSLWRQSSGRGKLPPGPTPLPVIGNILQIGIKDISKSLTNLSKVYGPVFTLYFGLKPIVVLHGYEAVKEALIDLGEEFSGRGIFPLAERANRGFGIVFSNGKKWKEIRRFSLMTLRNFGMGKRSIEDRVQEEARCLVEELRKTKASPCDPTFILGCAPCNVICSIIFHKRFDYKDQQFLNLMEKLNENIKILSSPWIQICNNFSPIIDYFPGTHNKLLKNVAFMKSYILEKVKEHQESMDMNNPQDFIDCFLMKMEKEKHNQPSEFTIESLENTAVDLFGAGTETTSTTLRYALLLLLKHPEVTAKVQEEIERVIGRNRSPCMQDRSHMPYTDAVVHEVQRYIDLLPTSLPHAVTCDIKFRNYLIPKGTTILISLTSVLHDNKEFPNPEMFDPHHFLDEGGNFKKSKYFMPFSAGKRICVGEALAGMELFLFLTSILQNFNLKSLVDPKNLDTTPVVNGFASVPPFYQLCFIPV
Chain of CYP2C19 (P33261 whole entry): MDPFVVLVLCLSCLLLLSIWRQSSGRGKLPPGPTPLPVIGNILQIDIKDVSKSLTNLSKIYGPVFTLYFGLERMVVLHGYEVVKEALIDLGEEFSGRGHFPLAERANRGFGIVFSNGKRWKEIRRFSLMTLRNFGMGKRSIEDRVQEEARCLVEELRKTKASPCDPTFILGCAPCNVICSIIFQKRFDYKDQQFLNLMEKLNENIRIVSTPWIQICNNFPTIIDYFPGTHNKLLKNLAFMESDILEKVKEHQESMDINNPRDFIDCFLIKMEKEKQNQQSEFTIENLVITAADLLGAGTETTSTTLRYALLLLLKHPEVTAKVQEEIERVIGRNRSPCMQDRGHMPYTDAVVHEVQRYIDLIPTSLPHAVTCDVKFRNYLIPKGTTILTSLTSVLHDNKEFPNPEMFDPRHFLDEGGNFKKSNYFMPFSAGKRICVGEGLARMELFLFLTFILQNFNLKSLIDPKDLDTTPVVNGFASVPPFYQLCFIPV
Chain of CYP2D6 (P10635 whole entry): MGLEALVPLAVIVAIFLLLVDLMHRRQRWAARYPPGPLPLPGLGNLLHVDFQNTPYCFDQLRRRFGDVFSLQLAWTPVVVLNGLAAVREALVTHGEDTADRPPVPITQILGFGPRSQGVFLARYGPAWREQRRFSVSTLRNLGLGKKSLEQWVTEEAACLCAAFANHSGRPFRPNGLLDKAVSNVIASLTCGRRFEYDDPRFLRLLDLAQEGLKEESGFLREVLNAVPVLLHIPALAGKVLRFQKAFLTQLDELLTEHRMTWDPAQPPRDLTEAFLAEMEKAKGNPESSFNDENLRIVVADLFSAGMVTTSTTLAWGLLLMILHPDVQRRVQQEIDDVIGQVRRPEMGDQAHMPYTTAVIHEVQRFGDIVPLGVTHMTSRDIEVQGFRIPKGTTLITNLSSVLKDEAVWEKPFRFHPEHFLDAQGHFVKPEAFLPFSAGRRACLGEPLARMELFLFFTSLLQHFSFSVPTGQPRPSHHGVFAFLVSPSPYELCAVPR

## COc1ccc(C(=O)C(Cn2ccnc2)NC(=O)c2cnc(-c3cccc(F)c3)nc2)cc1 (racemic)
Candida albicans [1]
  MIC: 0.25 µg/mL (≈ 0.561 µM)
Candida albicans [2]
  MIC: 1 µg/mL (≈ 2.24 µM)
Candida tropicalis
  MIC: 0.25 µg/mL (≈ 0.561 µM)
Cryptococcus neoformans
  MIC: 32 µg/mL (≈ 71.8 µM)
Candida parapsilosis
  MIC: 1 µg/mL (≈ 2.24 µM)
Nakaseomyces glabratus
  MIC: 1 µg/mL (≈ 2.24 µM)
Pichia kudriavzevii
  MIC: 1 µg/mL (≈ 2.24 µM)
MDA-MB-231
  Activity: Non-Toxic
DU-145
  Activity: Non-Toxic
L929
  Activity: Non-Toxic
[3]
  half-life: 14.8 min
[4]
  CLH: 94 µL/min/mg
[5]
  remaining at 1 h: 6.33%
CYP1A2
  inhibition at 10 min, 10 µM: 38.4%
CYP2C9
  inhibition at 10 min, 10 µM: 89.8%
CYP2C19
  inhibition at 10 min, 10 µM: 89.4%
CYP2D6
  inhibition at 10 min, 10 µM: 72.3%
CYP3A4
  inhibition at 10 min, 10 µM: 92.3%
